Laboratory results: ChEMBL document CHEMBL1764953, “Discovery of orally active carboxylic acid derivatives of 2-phenyl-5-trifluoromethyloxazole-4-carboxamide as potent diacylglycerol acyltransferase-1 inhibitors for the potential treatment of obesity and diabetes” (J Med Chem, 2011)
Activity calls are given as the source filed them. The calls are words filed in the database; no cut-off is given here.

Tests used:
Cytochrome P450 3A4 = Cytochrome P450 3A4 (Homo sapiens, UniProt P08684); test: Inhibition of CYP3A4; type: ADME
Chain of Cytochrome P450 3A4 (P08684 whole entry): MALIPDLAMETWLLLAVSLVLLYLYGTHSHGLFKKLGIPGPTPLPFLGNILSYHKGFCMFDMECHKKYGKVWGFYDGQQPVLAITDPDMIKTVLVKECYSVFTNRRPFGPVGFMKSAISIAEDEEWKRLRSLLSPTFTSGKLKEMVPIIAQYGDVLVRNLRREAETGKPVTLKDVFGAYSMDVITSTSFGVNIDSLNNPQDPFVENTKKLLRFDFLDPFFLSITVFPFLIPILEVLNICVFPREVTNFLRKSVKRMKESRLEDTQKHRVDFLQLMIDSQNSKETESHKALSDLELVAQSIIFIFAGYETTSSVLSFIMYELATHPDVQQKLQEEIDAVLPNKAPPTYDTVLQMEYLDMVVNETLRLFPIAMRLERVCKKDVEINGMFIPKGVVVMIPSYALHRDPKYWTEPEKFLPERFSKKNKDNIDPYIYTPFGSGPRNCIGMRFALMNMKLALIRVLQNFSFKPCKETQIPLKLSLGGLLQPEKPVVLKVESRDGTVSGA

Rattus norvegicus [1] = test: Antidiabetic activity in diet-induced obese Sprague-Dawley rat assessed as decrease in glucose excursion at 0.3 mg/kg, po administered once daily for 3 weeks by OGTT; type: functional, organism-based; design: dose 0.3 mg/kg
Method in brief: (§1)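 Male Sprague-Dawley DIO rats (n = 10/group), 550–650 g, reverse light/dark cycle, high fat diet from 7 weeks of age; dosed po once daily in Klucel suspension.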

Rattus norvegicus [2] = test: Antidiabetic activity in diet-induced obese Sprague-Dawley rat assessed as decrease in glucose excursion at 3 mg/kg, po administered once daily for 3 weeks by OGTT; type: functional; design: scale not given: the % may be the effect or the level left; method in brief: as §1
Cytochrome P450 2C19 = Cytochrome P450 2C19 (Homo sapiens, UniProt P33261); test: Inhibition of CYP2C19; type: ADME
Chain of Cytochrome P450 2C19 (P33261 whole entry): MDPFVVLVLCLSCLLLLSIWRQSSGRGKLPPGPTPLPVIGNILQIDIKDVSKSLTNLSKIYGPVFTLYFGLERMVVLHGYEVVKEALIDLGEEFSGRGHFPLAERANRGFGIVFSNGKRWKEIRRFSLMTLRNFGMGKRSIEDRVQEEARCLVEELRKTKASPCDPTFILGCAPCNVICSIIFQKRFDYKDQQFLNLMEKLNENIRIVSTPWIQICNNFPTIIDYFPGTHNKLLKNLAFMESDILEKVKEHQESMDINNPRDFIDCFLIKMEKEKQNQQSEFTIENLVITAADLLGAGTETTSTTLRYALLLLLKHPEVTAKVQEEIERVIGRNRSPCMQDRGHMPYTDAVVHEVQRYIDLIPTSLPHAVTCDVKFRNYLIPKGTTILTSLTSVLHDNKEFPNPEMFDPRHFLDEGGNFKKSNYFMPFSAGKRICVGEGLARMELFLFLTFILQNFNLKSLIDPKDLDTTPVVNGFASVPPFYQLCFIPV

[3] = Permeability across human Caco2 cells; type: ADME, cell-based; details: Caco-2, read-out: permeability
Rattus norvegicus [4] = test: Antidiabetic activity in diet-induced obese Sprague-Dawley rat assessed as decrease in glucose excursion at 1 mg/kg, po administered once daily for 3 weeks by OGTT; type: functional, organism-based; design: dose 1 mg/kg; method in brief: as §1
[5] = target: T1, Diacylglycerol O-acyltransferase 2 (Homo sapiens, UniProt Q96PD7); test: Inhibition of human DGAT2 expressed in baculovirus infected Sf9 cells using palmitoyl-1-14C-coenzyme A by TLC assay
T1 sequence (Q96PD7 whole entry): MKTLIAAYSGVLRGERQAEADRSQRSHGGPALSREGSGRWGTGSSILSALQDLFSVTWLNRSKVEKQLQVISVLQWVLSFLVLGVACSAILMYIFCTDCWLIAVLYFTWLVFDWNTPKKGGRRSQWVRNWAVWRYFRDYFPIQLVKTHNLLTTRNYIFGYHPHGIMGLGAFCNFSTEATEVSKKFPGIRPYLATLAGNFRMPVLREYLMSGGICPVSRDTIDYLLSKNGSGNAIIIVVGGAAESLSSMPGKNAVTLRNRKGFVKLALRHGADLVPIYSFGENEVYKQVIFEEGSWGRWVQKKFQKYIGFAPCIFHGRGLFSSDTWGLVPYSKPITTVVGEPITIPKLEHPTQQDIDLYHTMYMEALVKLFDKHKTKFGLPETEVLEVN
Method in brief: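 DGAT-2 membranes from baculovirus-infected Sf9 cells, diluted to 0.313 mg/mL in 50 mM Tris pH 7.5, 20 mM MgCl2, 0.25 M sucrose. Preincubated 15 min on ice with compound (0–600 μM solutions in 20% DMSO), then DAG and 8.3 μM [14C]palmitoyl-CoA solutions added; 5 min at 37 °C. Lipids extracted with chloroform/methanol, resolved by TLC, phosphoimager read-out.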

[6] = Lipophilicity, log D of the compound; type: physicochemical; details: octanol/water
Rattus norvegicus [7] = test: Antiobesity activity in diet-induced obese rat assessed as decrease in food intake at 0.3 mg/kg, po administered once daily for 3 weeks; type: functional; design: scale not given: the % may be the effect or the level left
Method in brief: (§2)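 Male DIO rats, 19 weeks old, on high fat diet for 12 weeks, dosed po once daily with Klucel (hydroxypropyl cellulose) suspension for 22 days; 10 rats per group. Body weight followed throughout; daily food intake recorded on days 1–3, 8, 9, 15 and 16, values averaged per group.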

Rattus norvegicus [8] = test: Antiobesity activity in diet-induced obese rat assessed as reduction in plasma triglyceride levels at 3 mg/kg, po qd after 4 hrs challenged with corn oil relative to vehicle treated control; type: functional; design: scale not given: the % may be the effect or the level left
Method in brief: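 Male DIO rats given 3 mg/kg po once daily for 1 week, with body weight gain followed. At study end, rats were fasted 4 h and challenged with corn oil 5 mL/kg; plasma triglycerides were measured 4 h later and compared with the vehicle group.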

Rattus norvegicus [9] = test: Antidiabetic activity in diet-induced obese Sprague-Dawley rat assessed as insulin-mediated decrease in glucose level at 3 mg/kg, po administered once daily for 3 weeks OGTT; type: functional, organism-based; design: dose 3 mg/kg; method in brief: as §1
[10] = Clearance in Beagle dog at 5 mg/kg, iv; type: ADME, organism-based, Canis lupus familiaris; design: dose 5 mg/kg, route intravenous; details: in vivo
Method in brief: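 Plasma levels by protein precipitation with acetonitrile and LC-MS/MS (linear range 5.0–5000 ng/mL); noncompartmental analysis; mean of n = 3.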

Rattus norvegicus [11] = test: Antiobesity activity in diet-induced obese rat assessed as reduction in body weight gain at 3 mg/kg, po administered once daily for 3 weeks; type: functional; design: scale not given: the % may be the effect or the level left; method in brief: as §2
[12] = Inhibition of P-glycoprotein
[13] = target: T2, Sterol O-acyltransferase 2 (Homo sapiens, UniProt O75908); test: Inhibition of human ACAT2 expressed in human HepG2 cells after incubated with compound for 15 mins measured after 1 hr using palmitoyl-1-14C-coenzyme A by TLC assay; type: cell-based
T2 sequence (O75908 whole entry): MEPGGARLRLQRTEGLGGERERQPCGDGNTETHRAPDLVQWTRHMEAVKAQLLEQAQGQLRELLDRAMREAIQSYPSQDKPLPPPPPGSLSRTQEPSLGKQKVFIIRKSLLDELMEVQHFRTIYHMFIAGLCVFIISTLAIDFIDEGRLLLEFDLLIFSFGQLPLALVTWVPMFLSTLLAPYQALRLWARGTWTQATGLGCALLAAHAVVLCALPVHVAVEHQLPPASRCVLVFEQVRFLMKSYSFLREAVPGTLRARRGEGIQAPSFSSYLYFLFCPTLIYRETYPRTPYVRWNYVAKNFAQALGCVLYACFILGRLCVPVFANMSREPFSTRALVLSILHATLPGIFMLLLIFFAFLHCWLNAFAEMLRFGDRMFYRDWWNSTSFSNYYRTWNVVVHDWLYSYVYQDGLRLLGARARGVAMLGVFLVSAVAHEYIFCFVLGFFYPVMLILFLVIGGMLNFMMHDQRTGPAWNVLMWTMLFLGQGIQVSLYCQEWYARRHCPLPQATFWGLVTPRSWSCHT
Method in brief: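 HepG2 membranes (mixed ACAT1/ACAT2), 2.6 mg/mL stock, diluted to 0.52 mg/mL in Tris pH 7.5 buffer. Preincubated 15 min on ice with compound (0–600 μM solutions in 20% DMSO), then 2.37 μM [1-14C]palmitoyl-CoA solution added. Product extracted and resolved by TLC with phosphoimager read-out.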

[14] = Half life in Hanover Wistar rat at 5 mg/kg, iv; type: ADME, organism-based; design: dose 5 mg/kg, route intravenous; details: in vivo
Method in brief: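 Hanover Wistar rats (n = 3) cannulated in jugular and femoral veins, dosed iv 5 mg/kg via jugular vein as a solution in 2% DMA, 15% PEG400, 77% of 28% HPβCD in pH 7 PBS. Femoral-vein blood, EDTA plasma, acetonitrile precipitation, LC-MS/MS, noncompartmental analysis; mean of n = 3.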

[15] = Association constant pKa of the compound; type: physicochemical
[16] = Cmax in diet-induced obese rat at 0.3 mg/kg, po administered once daily for 3 weeks; type: ADME, organism-based; design: dose 0.3 mg/kg, route oral; details: in vivo
[17] = Cmax in diet-induced obese rat at 3 mg/kg, po administered once daily for 3 weeks; type: ADME, organism-based; design: dose 3 mg/kg, route oral; details: in vivo
Cytochrome P450 2C9 = Cytochrome P450 2C9 (Homo sapiens, UniProt P11712); test: Inhibition of CYP2C9; type: ADME
Chain of Cytochrome P450 2C9 (P11712 whole entry): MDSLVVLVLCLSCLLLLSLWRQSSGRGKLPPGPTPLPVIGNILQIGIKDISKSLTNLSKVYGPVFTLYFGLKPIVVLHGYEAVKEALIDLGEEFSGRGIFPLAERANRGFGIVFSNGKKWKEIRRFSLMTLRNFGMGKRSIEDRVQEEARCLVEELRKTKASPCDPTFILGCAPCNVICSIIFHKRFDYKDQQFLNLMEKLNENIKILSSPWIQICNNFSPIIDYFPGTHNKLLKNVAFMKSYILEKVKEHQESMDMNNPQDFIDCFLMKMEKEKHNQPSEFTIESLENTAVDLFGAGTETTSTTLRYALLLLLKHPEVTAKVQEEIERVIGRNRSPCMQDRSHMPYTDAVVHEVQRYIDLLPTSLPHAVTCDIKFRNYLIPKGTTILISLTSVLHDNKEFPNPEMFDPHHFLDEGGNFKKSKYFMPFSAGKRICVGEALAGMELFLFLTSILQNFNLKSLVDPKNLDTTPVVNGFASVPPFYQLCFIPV

IC50 (Cytochrome P450 3A4): > 50 µM | IC50 (Cytochrome P450 2C19): > 50 µM | Papp [3]: 24.5 ×10⁻⁶ cm/s | IC50 [5]: > 100 µM | logD [6]: 2.34 | clearance [10]: 1.3 mL/min/kg | inhibition [12]: inactive | IC50 [13]: 68.4 µM | half-life [14]: 8.6 h | pKa [15]: 5.78 | Cmax [16]: 2 µM | Cmax [17]: 15.1 µM | IC50 (Cytochrome P450 2C9): > 50 µM
Structure (SMILES): O=C(Nc1ccc(C2CCN(C(=O)[C@H]3CC[C@H](C(=O)O)CC3)CC2)cc1)c1nc(-c2ccccc2)oc1C(F)(F)F
Activity (Rattus norvegicus [1]): Active | Activity (Rattus norvegicus [2]): 15% | Activity (Rattus norvegicus [4]): Active | Activity (Rattus norvegicus [7]): 17% | Activity (Rattus norvegicus [8]): 85% | Activity (Rattus norvegicus [9]): Active | Activity (Rattus norvegicus [11]): 8%
